Consider 2 compounds from ChEMBL document CHEMBL3526048, “In vitro metabolism of rivoglitazone, a novel peroxisome proliferator-activated receptor γ agonist, in rat, monkey, and human liver microsomes and freshly isolated hepatocytes” (Drug Metab Dispos, 2011).

A short description of data set [1]: Retention time of the compound by LC-MS/MS analysis. The class given is physicochemical. The method, boiled down:
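LC-MS/MS used a YMC-Pack ODS-A column (1.5 × 150 mm, 5 μm) at 30°C, 0.1 ml/min. Mobile phase was water and acetonitrile, each with 0.01% TFA. Gradient: 12→60% B over 30 min, →90% B over 5 min, hold 5 min. Detection was UV 220 nm with positive ESI Q-TOF (capillary 3300 V, cone 45 V), collision energy 20 eV and xenon as collision gas.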

Data set [2] is described as follows: Drug metabolism in rat hepatocytes assessed as formation of 5-hydroxy-5-(4-((6-methoxy-1-methyl-1H-benzo[d]imidazol-2-yl)methoxy)benzyl)thiazolidine-2,4-dione at 30 uM after 3 hrs by radio-HPLC/LC-MS/MS analysis in presence of NADPH-generating system and NADPH-generating system/SAM. It is filed as ADME, cell-based, Hepatocyte.
The nature of data set [3]: Drug metabolism in human hepatocytes assessed as formation of 5-(4-((6-hydroxy-1-methyl-1H-benzo[d]imidazol-2-yl)methoxy)benzyl)thiazolidine-2,4-dione at 30 uM after 3 hrs by radio-HPLC/LC-MS/MS analysis in presence of NADPH-generating system and NADPH-generating system/SAM. It is filed as ADME, cell-based, Hepatocyte.
The next data set concerns Liver microsome. The data set is described as follows: Drug metabolism in human liver microsomes assessed as formation of 3-(4-((6-methoxy-1-methyl-1H-benzo[d]imidazol-2-yl)methoxy)phenyl)-2-(methylsulfonyl)propanamide at 20 uM after 2 hrs by radio-HPLC/LC-MS/MS analysis in presence of NADPH-generating system/SAM. It is filed as ADME. In general terms: Microsomes from liver hold many membrane-bound enzymes, among them those of drug oxidation.

The next data set concerns the target Cytochrome P450 2C19 (Homo sapiens, UniProt P33261). Kind of data set: Activity of human CYP2C19 expressed in microsomes isolated from baculovirus infected insect cell assessed as enzyme-mediated 2-mercapto-3-(4-((6-methoxy-1-methyl-1H-benzo[d]imidazol-2-yl)methoxy)phenyl)propanoic acid formation at 20 uM after 2 hrs by radio-HPLC/LC-MS/MS analysis in presence of NADPH-generating system. It is filed as ADME. Summed up:
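Baculovirus/insect-cell microsomes expressing single human CYPs, 1 mg/ml protein, with 50 mM potassium phosphate (pH 7.4) or 100 mM Tris-HCl (pH 7.5). NADPH-generating system: 2 mM NADP⁺, 20 mM glucose 6-phosphate, 2 units/ml G6PDH, 10 mM MgCl₂. [¹⁴C]rivoglitazone at 20 μM, 2 h at 37°C with shaking. Control used insect-cell control supersomes. Stopped with acetonitrile; supernatant concentrated under nitrogen; metabolites analysed by radio-HPLC, LC-MS and LC-MS/MS.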

For data set [4], the target named is T1, UDP-glucuronosyltransferase 2B7 (Homo sapiens, UniProt P16662).
T1 sequence (P16662 whole entry): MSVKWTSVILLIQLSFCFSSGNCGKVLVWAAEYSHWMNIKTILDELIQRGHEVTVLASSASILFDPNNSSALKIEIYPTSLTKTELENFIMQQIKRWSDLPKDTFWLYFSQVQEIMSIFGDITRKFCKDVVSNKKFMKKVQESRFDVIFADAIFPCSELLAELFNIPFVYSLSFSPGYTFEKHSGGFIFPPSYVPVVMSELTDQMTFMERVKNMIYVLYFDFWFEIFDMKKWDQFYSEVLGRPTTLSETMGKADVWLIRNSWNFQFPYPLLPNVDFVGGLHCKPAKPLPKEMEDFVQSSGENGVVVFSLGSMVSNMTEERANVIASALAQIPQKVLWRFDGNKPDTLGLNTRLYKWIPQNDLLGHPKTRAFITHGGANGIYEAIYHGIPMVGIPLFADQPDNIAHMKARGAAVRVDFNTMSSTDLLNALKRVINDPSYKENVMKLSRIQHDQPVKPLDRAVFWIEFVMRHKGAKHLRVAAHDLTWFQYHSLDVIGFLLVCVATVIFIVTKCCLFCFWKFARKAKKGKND
The data set is described as follows: Activity of human UGT2B7 expressed in microsomes isolated from baculovirus infected insect cell assessed as enzyme-mediated 2-mercapto-3-(4-((6-methoxy-1-methyl-1H-benzo[d]imidazol-2-yl)methoxy)phenyl)propanoic acid formation at 20 uM after 4 hrs by radio-HPLC/LC-MS/MS analysis in presence of UDPGA, UDPGA/SAM and NADPH-generating system in presence of UDPGA and UDPGA/SAM. It is filed as ADME.

The target of a further data set is Cytochrome P450 3A5 (Homo sapiens, UniProt P20815). Kind of data set: Activity of human CYP3A5 expressed in microsomes isolated from baculovirus infected insect cell assessed as enzyme-mediated 3-(4-((6-methoxy-1-methyl-1H-benzo[d]imidazol-2-yl)methoxy)phenyl)-2-(methylthio)propanoic acid formation at 20 uM after 2 hrs by radio-HPLC/LC-MS/MS analysis in presence of NADPH-generating system/SAM and UDPGA/SAM. It is filed as ADME. Summed up: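 cDNA-expressed human CYP3A5 in baculovirus-insect-cell microsomes (1 mg/ml protein) was incubated with [¹⁴C]rivoglitazone (20 μM) in 50 mM potassium phosphate (pH 7.4) or 100 mM Tris-HCl (pH 7.5). NADPH-generating system: 2 mM NADP⁺, 20 mM glucose 6-phosphate, 2 units/ml G6PDH, 10 mM MgCl₂. Incubation ran 2 h at 37°C with shaking; insect-cell control supersomes served as control. Acetonitrile stop, supernatant concentrated, then radio-HPLC, LC-MS and LC-MS/MS.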
Cytochrome P450 3A5, sequence (P20815 whole entry): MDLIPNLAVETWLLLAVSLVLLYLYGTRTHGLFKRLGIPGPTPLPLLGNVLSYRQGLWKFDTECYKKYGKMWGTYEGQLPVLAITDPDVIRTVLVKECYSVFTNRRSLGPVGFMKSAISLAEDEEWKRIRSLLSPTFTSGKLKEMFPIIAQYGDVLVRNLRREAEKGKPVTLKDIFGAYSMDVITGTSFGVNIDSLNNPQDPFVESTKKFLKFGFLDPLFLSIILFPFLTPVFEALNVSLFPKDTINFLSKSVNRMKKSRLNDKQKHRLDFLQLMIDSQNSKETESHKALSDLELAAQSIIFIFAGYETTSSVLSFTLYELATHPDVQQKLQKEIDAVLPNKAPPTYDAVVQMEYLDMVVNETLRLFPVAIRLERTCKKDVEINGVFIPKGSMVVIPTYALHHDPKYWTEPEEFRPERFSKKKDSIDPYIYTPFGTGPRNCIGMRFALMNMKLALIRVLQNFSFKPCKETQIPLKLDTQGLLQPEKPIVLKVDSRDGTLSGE

In data set [5] the target is T2, UDP-glucuronosyltransferase 1A3 (Homo sapiens, UniProt P35503).
T2 sequence (P35503 whole entry): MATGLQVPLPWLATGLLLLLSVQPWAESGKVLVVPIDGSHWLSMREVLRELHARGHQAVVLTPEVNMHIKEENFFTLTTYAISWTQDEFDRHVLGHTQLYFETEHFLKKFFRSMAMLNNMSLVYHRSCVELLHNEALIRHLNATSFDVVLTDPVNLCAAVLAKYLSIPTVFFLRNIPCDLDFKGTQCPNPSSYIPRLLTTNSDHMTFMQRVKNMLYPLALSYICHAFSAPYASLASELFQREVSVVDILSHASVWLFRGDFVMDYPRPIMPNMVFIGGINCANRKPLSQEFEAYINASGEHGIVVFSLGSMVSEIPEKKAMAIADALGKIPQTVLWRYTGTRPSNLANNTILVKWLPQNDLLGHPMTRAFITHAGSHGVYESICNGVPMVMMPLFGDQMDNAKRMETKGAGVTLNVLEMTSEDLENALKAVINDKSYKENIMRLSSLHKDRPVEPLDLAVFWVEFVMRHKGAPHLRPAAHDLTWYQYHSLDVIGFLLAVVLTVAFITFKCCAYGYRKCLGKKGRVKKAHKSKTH
Kind of data set: Activity of human UGT1A3 expressed in microsomes isolated from baculovirus infected insect cell assessed as enzyme-mediated 3-(4-((6-methoxy-1-methyl-1H-benzo[d]imidazol-2-yl)methoxy)phenyl)-2-(methylthio)propanoic acid formation at 20 uM after 4 hrs by radio-HPLC/LC-MS/MS analysis in presence of NADPH-generating system/SAM and UDPGA/SAM in presence of UDPGA and UDPGA/SAM. It is filed as ADME.

A short description of data set [6]: Drug metabolism in monkey hepatocytes assessed as formation of 2-amino-3-((1-carboxy-2-(4-((6-methoxy-1-methyl-1H-benzo[d]imidazol-2-yl)methoxy)phenyl)ethyl)disulfanyl)propanoic acid at 30 uM after 3 hrs by radio-HPLC/LC-MS/MS analysis. The following applies: cynomolgus monkey.

Cytochrome P450 2C19, sequence (P33261 whole entry): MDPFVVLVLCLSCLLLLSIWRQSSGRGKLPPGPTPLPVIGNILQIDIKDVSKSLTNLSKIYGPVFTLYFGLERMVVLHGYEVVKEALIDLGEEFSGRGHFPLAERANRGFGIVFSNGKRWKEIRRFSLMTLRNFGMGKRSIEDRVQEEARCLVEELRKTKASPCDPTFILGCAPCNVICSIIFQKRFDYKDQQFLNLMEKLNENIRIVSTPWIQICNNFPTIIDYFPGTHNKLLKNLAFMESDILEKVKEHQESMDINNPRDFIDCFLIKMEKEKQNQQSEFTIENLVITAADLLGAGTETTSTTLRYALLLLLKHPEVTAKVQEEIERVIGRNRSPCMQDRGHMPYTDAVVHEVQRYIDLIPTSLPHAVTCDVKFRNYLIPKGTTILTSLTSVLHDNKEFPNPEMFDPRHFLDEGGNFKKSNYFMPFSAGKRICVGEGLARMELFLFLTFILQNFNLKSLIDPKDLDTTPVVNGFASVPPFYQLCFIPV

The compound `COc1ccc2nc(COc3ccc(CC(S)C(=O)O)cc3)n(C)c2c1` (centres undefined) displayed a Retention_time in data set [1] of 23.9 min.

Take `COc1ccc2nc(COc3ccc(C[14CH]4SC(=O)NC4=O)cc3)n(C)c2c1.Cl` (racemic): the Drug metabolism entry is reported as “metabolite_detected” in [2]; “metabolite_detected” in data set [3]; “metabolite_detected” with Liver microsome; “metabolite_detected” at Cytochrome P450 2C19; “metabolite_detected” in [4]; “metabolite_not_detected” on Cytochrome P450 3A5. The Drug metabolism result in [5] and in [6] was “metabolite_not_detected” each time.
